For 14 molecules, IC50 results are on record in ChEMBL document CHEMBL1795289, “5-alk(en)ylresorcinols as the major active components in wheat bran inhibit human colon cancer cell growth” (Bioorg Med Chem, 2011).

What all share (assay type): functional, cell-based
One assay relates to HT-29. Kind of assay: Growth inhibition of human HT-29 cells after 48 hrs by MTT assay. The following applies: HT-29, 48 h. The method, boiled down: (§1)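 Cells seeded at 5000/well and left 24 h at 37 °C to attach. Samples in DMSO diluted into McCoy's 5A with 10% FBS, penicillin/streptomycin, amphotericin B and glutamine at 5, 10, 25, 37 and 50 µg/mL, 48 h, 37 °C. MTT 2.41 mmol/L for 3 h, formazan dissolved in DMSO, absorbance 595 nm. Reported as % cell growth, n = 8; IC50 by curve fitting.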
For orientation: Tetrazolium assays rely on reduction of a dye to a coloured formazan, in cell work by metabolically active cells.

In a further assay the test system is HCT-116. In words: Growth inhibition of human HCT116 cells after 48 hrs by MTT assay. The following applies: HCT-116, 48 h. The method, boiled down:
as §1

The next assay has as its system HeLa. In words: Growth inhibition of human HeLa cells.
Another assay has as its system FM3A. Kind of assay: Growth inhibition of mouse FM3A cells.
In another assay the test system is BT-20. In words: Growth inhibition of human BT20 cells.

In brackets after ≈: the same amount, converted by molar mass.

On to `CCCCCC/C=C\CCCCCCCCCCCc1cc(O)cc(O)c1`, for which the figures for the IC50 in the assay with HT-29 and in the assay with HCT-116 were 30.4 µg/mL (≈ 81.2 µM) and 11.6 µg/mL (≈ 30.9 µM), respectively.
For `CCCCC/C=C\C/C=C\CCCCCCCCCc1cc(O)cc(O)c1`, in that order: 48.3 µg/mL (≈ 130 µM) and 27.1 µg/mL (≈ 72.6 µM).
Regarding `CCCC/C=C\CCCCCCCCCCCCCc1cc(O)cc(O)c1`, in the assay with HCT-116, the IC50 was determined as 17.6 µg/mL (≈ 47.1 µM).
As to `CC/C=C\C/C=C\C/C=C\CCCCCCCCCc1cc(O)cc(O)c1`, the half-maximal inhibitory concentration (IC50) in the assay on HT-29 came out at 39.5 µg/mL (≈ 107 µM); with HCT-116, 20 µg/mL (≈ 54.1 µM).
`CCCCCCCCCCCCCCCCCCCCCc1cc(O)cc(O)c1`: the IC50 with HT-29 and in the assay on HCT-116 was over 50 µg/mL in each case.
For `CCCCCCCCCCCCCCCCCCCCCCCCCc1cc(O)cc(O)c1`, the IC50 with HT-29 and in the assay on HCT-116 was over 50 µg/mL throughout.
In the assay with HCT-116, `CCCCCCCCCCCCCCCCCCCCCC(=O)Cc1cc(O)cc(O)c1` returned an IC50 of over 50 µg/mL.
As to `CCCCCCCCCCCCCCCCCc1cc(O)cc(O)c1`, the IC50 in the assay on HT-29 came to 31.1 µg/mL (≈ 89.4 µM); in the assay on HCT-116, 18.9 µg/mL (≈ 54.3 µM).
As for `CCCCCCCCCCCCCCCCCCCc1cc(O)cc(O)c1`, the IC50 is over 50 µg/mL in the assay with HT-29 and 36.2 µg/mL (≈ 96.1 µM) with HCT-116.
For `CCCCCCCCCCCCCCCCCCCCCCCc1cc(O)cc(O)c1`, in that order: over 50 µg/mL and over 50 µg/mL.
Turning to `CCCCCCCCCCCCCCCc1cc(O)cc(O)c1` [CARDOL], the figures for the IC50 in the assay with HeLa, with FM3A and in the assay with BT-20 were 4.02 µg/mL (≈ 12.5 µM), 2.8 µM and 6.25 µg/mL (≈ 19.5 µM), respectively.
`CCCCCCCCCCCCCCCCCCCC(=O)Cc1cc(O)cc(O)c1` had an IC50 in the assay with HCT-116 of 16.6 µg/mL (≈ 39.7 µM).
Consider `CCCC/C=C\CCCCCCCCCCCCCCCc1cc(O)cc(O)c1`, for which the IC50 in the assay with HT-29 amounted to 46.9 µg/mL (≈ 116 µM); with HCT-116, 22.3 µg/mL (≈ 55.3 µM).
Take `CCCC/C=C\CCCCCCCCCCCc1cc(O)cc(O)c1`: the values for the IC50 in the assay with HT-29 and in the assay on HCT-116 were 35.6 µg/mL (≈ 103 µM) and 20 µg/mL (≈ 57.8 µM), respectively.

Broadly, the IC50 is the concentration at which inhibition is half-maximal. A higher IC50 goes with weaker potency.
